These results are taken from ChEMBL document CHEMBL1649235, “The proteasome inhibitor epoxomicin has potent Plasmodium falciparum gametocytocidal activity” (Antimicrob Agents Chemother, 2009).

Series [1] relates to Plasmodium falciparum. As to the kind of experiment: Antimicrobial activity against Plasmodium falciparum 3D7 assessed as gametocytes per 1000 RBCs at 100 uM after 2 days by Giemsa staining relative to control. It counts as functional. Summed up: (§1)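 3D7 cultures holding asexual parasites and gametocytes, gametocytogenesis induced per Ifediba and Vanderberg. Inhibitor at 100 µM or DMSO carrier for 24 h in a sealed chamber (90% N2, 5% CO2, 5% O2) at 37°C. Fed daily with RPMI 1640, hypoxanthine (10 mg liter−1) and 10% human serum. Gametocytes per 1,000 RBCs counted and staged on Giemsa smears 2 days after treatment.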

Series [2] concerns Plasmodium falciparum. As to the kind of experiment: Antimicrobial activity against gametocyte stage of Plasmodium falciparum 3D7 at 100 uM after 24 hrs by Giemsa staining. It counts as functional, organism-based. A digest of the protocol: (§2)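 3D7 cultures containing asexual stages and gametocytes incubated 24 h with inhibitor at 100 µM or DMSO carrier, at 37°C in a sealed chamber (90% N2, 5% CO2, 5% O2), fed with RPMI 1640, hypoxanthine and 10% human serum. Asexual parasites and gametocytes assessed on Giemsa-stained smears.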

Series [3] relates to Plasmodium falciparum. As to the kind of experiment: Antimicrobial activity against asexual stage of Plasmodium falciparum 3D7 at 100 uM after 24 hrs by Giemsa staining. The class given is functional, organism-based. Summed up:
as §2

For series [4], the system named is Plasmodium falciparum. The experiment in a line: Antimicrobial activity against Plasmodium falciparum 3D7 assessed as stage 2 gametocytes per 1000 RBCs at 100 uM after 2 days by Giemsa staining relative to control. It counts as functional. Summed up: as §1
Series [5] has as its system Plasmodium falciparum. The experiment in a line: Antimicrobial activity against Plasmodium falciparum 3D7 assessed as stage 3 gametocytes per 1000 RBCs at 100 uM after 2 days by Giemsa staining relative to control. The class given is functional. Summed up: as §1
In series [6] the test system is Plasmodium falciparum. The experiment in a line: Antimicrobial activity against Plasmodium falciparum 3D7 assessed as stage 4 gametocytes per 1000 RBCs at 100 uM after 2 days by Giemsa staining relative to control. It counts as functional. A digest of the protocol:
as §1

The subject of series [7] is Plasmodium falciparum. The experiment in a line: Antimicrobial activity against Plasmodium falciparum 3D7 assessed as stage 3 gametocyte per 1000 RBCs at 100 uM after 5 days by Giemsa staining relative to control. The class given is functional. Summed up:
(§3)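 Gametocyte cultures of strain 3D7, 8 days after setup, exposed 24 h to inhibitor at 100 µM or an equal amount of DMSO. Kept at 37°C under 90% N2/5% CO2/5% O2 and fed daily with RPMI 1640, hypoxanthine and 10% human serum. Gametocytes per 1,000 RBCs scored by stage (II–V) on Giemsa-stained smears.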

Series [8] has as its system Plasmodium falciparum. As to the kind of experiment: Antimicrobial activity against Plasmodium falciparum 3D7 assessed as stage 4 gametocyte per 1000 RBCs at 100 uM after 5 days by Giemsa staining relative to control. The class given is functional. A digest of the protocol: as §3
Series [9] deals with Plasmodium falciparum. The experiment in a line: Antimicrobial activity against Plasmodium falciparum 3D7 assessed as stage 5 gametocyte per 1000 RBCs at 100 uM after 5 days by Giemsa staining relative to control. The class given is functional. A digest of the protocol: as §3
The test system of series [10] is Plasmodium falciparum. The experiment in a line: Antimicrobial activity against asexual stage of Plasmodium falciparum 3D7 assessed as reduction in parasite count at 100 uM after 24 hrs by Giemsa staining. The class given is functional, organism-based. A digest of the protocol: as §2
For series [11], the system named is Plasmodium falciparum. As to the kind of experiment: Antimicrobial activity against asexual stage of Plasmodium falciparum 3D7 assessed as reduction in parasite count at 100 nM after 24 hrs by Giemsa staining. It counts as functional. Also on record: scale not given: the % may be the effect or the level left. A digest of the protocol: (§4)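 Mixed asexual/gametocyte 3D7 cultures (mainly stage II–III gametocytes) exposed 24 h to serial dilutions (10 nM to 1 µM) or DMSO carrier at 37°C under low-oxygen gas. Asexual parasites and gametocytes counted on Giemsa smears and expressed as percent of DMSO control. IC50 calculated from the 24-h time point.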

Series [12] deals with Plasmodium falciparum. As to the kind of experiment: Antimicrobial activity against asexual stage of Plasmodium falciparum 3D7 assessed as reduction in parasite count at 1uM after 24 hrs by Giemsa staining. The class given is functional. Also on record: scale not given: the % may be the effect or the level left. A digest of the protocol:
as §4

Series [13] has as its system Plasmodium falciparum. As to the kind of experiment: Antimicrobial activity against gametocyte stage of Plasmodium falciparum 3D7 after 24 hrs. It counts as functional, organism-based. The conditions noted are these: 3D7, 24 h. Summed up:
as §4

The subject of series [14] is Plasmodium falciparum. As to the kind of experiment: Antimicrobial activity against asexual stage of Plasmodium falciparum 3D7 after 24 hrs. It counts as functional, organism-based. As to conditions: 3D7, 24 h. A digest of the protocol:
as §4

Series [15] can be described thus: Cytotoxicity against human A549 cells assessed as viable cells at 1 uM by MTS assay in presence of 10% fetal calf serum. It counts as cell-based. The conditions noted are these: read-out: Activity. A digest of the protocol: (§5)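 NIH-3T3 mouse fibroblasts or A549 human lung epithelial cells (1 × 104 to 5 × 10^4 per well) in DMEM with 10% FCS. Viability read by MTS tetrazolium reduction as absorbance.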
For orientation: Tetrazolium assays rely on reduction of a dye to a coloured formazan, in cell work by metabolically active cells.

A short description of series [16]: Cytotoxicity against mouse 3T3 cells assessed as viable cells at 1 uM by MTS assay in presence of 10% fetal calf serum. The class given is cell-based. The conditions noted are these: 3T3 cells (NIH3T3), read-out: Activity. A digest of the protocol:
as §5

In series [17] the test system is Plasmodium falciparum. As to the kind of experiment: Antimicrobial activity against gametocyte stage of Plasmodium falciparum 3D7 assessed as reduction in parasite count at 100 nM after 24 hrs by Giemsa staining. The class given is functional. Also on record: scale not given: the % may be the effect or the level left. Summed up:
as §4

The test system of series [18] is Plasmodium falciparum. The experiment in a line: Antimicrobial activity against gametocyte stage of Plasmodium falciparum 3D7 assessed as reduction in parasite count at 1 uM after 24 hrs by Giemsa staining. It counts as functional. Also on record: scale not given: the % may be the effect or the level left. Summed up:
as §4

Active and inactive are the calls of the source. No cut-off for these calls is given here.

In the case of `Cc1ccc(S(=O)(=O)N[C@@H](Cc2ccccc2)C(=O)CCl)cc1` [TPCK], the Activity in the series with Plasmodium falciparum [1] turned out to be 21%. In addition, the result with Plasmodium falciparum [2] and in the series on Plasmodium falciparum [3] was inactive.
Consider `CCOC(=O)[C@H]1O[C@@H]1C(=O)N[C@@H](CC(C)C)C(=O)NCCC(C)C` [ALOXISTATIN], for which the Activity in the series on Plasmodium falciparum [4] is recorded as 72%; in the series on Plasmodium falciparum [5], 18%; in the series on Plasmodium falciparum [6], 10%; in the series on Plasmodium falciparum [7], 22%; with Plasmodium falciparum [8] it was 68%; in the series with Plasmodium falciparum [9], 10%. For the same compound, the outcome in the series on Plasmodium falciparum [10] was Active.
Take `CC[C@H](C)[C@H](NC(=O)[C@H]([C@@H](C)CC)N(C)C(C)=O)C(=O)N[C@H](C(=O)N[C@@H](CC(C)C)C(=O)[C@@]1(C)CO1)[C@@H](C)O` [EPOXOMYCIN]: the Activity stood at 86% with Plasmodium falciparum [11], 86% in the series on Plasmodium falciparum [12], 77% in the series on Plasmodium falciparum [17] and 77% with Plasmodium falciparum [18]. In addition, the IC50 in the series on Plasmodium falciparum [13] stood at 0.054 µM; in the series with Plasmodium falciparum [14], 0.041 µM. Moreover, the viability at 1 µM in [15] and in series [16] was 80% in each case.

One may read the IC50 as the concentration that inhibits the measured activity by half.
